Data set [1] relates to RAW264.7. The data set is described as follows: Cytotoxicity against mouse RAW264.7 cells by CCK-8 assay. Type of data set: cell-based. The procedure, abridged: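 Viability read by CCK-8 on the cells remaining after the Griess nitrite assay of the LPS-stimulated RAW 264.7 cultures.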
On the technique in general: Tetrazolium assays rely on reduction of a dye to a coloured formazan, in cell work by metabolically active cells.

Data set [2] has as its system RAW264.7. Nature of the data set: Inhibition of LPS-induced nitric oxide production in mouse RAW264.7 cells by Griess assay. Type of data set: functional, cell-based. The procedure, abridged:
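LPS-stimulated RAW 264.7 cells; NO output measured as nitrite in culture supernatant by Griess reagent. IC50 derived, reported as mean ± SD from three separate experiments. Aminoguanidine run as positive control.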
A general note: The Griess reaction detects nitrite, a stable product of nitric oxide.

pIC50: −log10 of the molar value.

In general, pIC50 refers to the negative decadic logarithm of the IC50, by convention in mol/L. The low end stands for a high IC50, the high end for a low IC50. For the molecule `CC(C)=CCc1c(O)c(CC=C(C)C)c2occ(-c3ccc(O)cc3)c(=O)c2c1O`, the Activity result with RAW264.7 [1] was “Non-toxic”. For the same molecule, the pIC50 in the data set with RAW264.7 [2] was 4.72.

For the molecule `COc1ccc(-c2coc3cc4c(c(O)c3c2=O)C=CC(C)(C)O4)cc1O`, the Activity entry in the data set with RAW264.7 [1] is “Non-toxic”. Further, the pIC50 in the data set with RAW264.7 [2] was less than 4.30.

Take `C=C(C)C(O)Cc1c(O)cc2occ(-c3ccc(OC)cc3)c(=O)c2c1O` (stereo not given): the Activity result in the data set on RAW264.7 [1] is listed as “Non-toxic”. Besides, in the data set on RAW264.7 [2], the pIC50 was less than 4.30.

For the molecule `CO[C@@H]1c2c(c(CC=C(C)C)c(O)c3c(=O)c(-c4ccc(O)cc4)coc23)O[C@H]1C(C)(C)O`, the Activity entry in the data set on RAW264.7 [1] was “Non-toxic”. Also, the pIC50 with RAW264.7 [2] is 4.93.

Consider `CC(C)=CCc1c2oc(C(C)(C)O)cc2c(O)c2c(=O)c(-c3ccc(O)cc3)coc12`, for which the Activity entry in the data set on RAW264.7 [1] was “Non-toxic”. Further, the pIC50 in the data set with RAW264.7 [2] was 4.92.

With `O=C1c2c(O)cc(O)c(Cc3ccc(O)cc3)c2O[C@H](c2ccc(O)cc2)[C@H]1O`, in the data set on RAW264.7 [1], the Activity entry is recorded as “Non-toxic”. For the same molecule, the pIC50 in the data set with RAW264.7 [2] is less than 4.30.

Take `C=C(C)C(O)Cc1c(O)c(CC=C(C)C)c(O)c2c(=O)c(-c3ccc(O)cc3)coc12` (stereo not given) [ERYSENEGALENSEIN E]: the Activity entry with RAW264.7 [1] was “Non-toxic”. The molecule also had a pIC50 in the data set on RAW264.7 [2] of 4.74.

On to `O=C1c2c(O)c(Cc3ccc(O)cc3)c(O)c(Cc3ccc(O)cc3)c2O[C@H](c2ccc(O)cc2)[C@H]1O` [GERICUDRANIN D], for which the Activity result in the data set with RAW264.7 [1] is “Non-toxic”. The molecule also had a pIC50 in the data set on RAW264.7 [2] of less than 4.30.

Consider `O=C1c2c(cc(O)c(Cc3ccc(O)cc3)c2O)O[C@H](c2ccc(O)cc2)[C@H]1O` [GERICUDRANIN E], for which the Activity entry in the data set with RAW264.7 [1] is “Non-toxic”. In addition, the pIC50 with RAW264.7 [2] was 4.38.

As to `C=C(C)C(O)Cc1c(O)c(CC=C(C)C)c2occ(-c3ccc(O)cc3)c(=O)c2c1O` (stereo not given) [ISOERYSENEGALENSEIN E], in the data set with RAW264.7 [1], the Activity entry is on record as “Non-toxic”. In the data set with RAW264.7 [2], this molecule gave a pIC50 of 4.90.

As to `O=c1c(-c2ccc(O)c(O)c2)coc2cc(O)cc(O)c12` [OROBOL], the Activity entry with RAW264.7 [1] is given as “Non-toxic”. In addition, the negative-log IC50 (pIC50) in the data set on RAW264.7 [2] is 4.73.

Molecule `N=C(N)NN` [PIMAGEDINE] gave a pIC50 in the data set on RAW264.7 [2] of 4.55.

With `CC(C)=CCc1c2c(c3occ(-c4ccc(O)cc4)c(=O)c3c1O)CC(C(C)(C)O)O2` (stereo not given) [SENEGALENSIN], in the data set on RAW264.7 [1], the Activity entry is given as “Non-toxic”. Further, the negative-log IC50 (pIC50) in the data set with RAW264.7 [2] is 4.88.
